Results reported in ChEMBL document CHEMBL1275432, “Daptomycin is effective in treatment of experimental endocarditis due to methicillin-resistant and glycopeptide-intermediate Staphylococcus aureus” (Antimicrob Agents Chemother, 2008).
In brackets after ≈: the same amount, converted by molar mass. Activity calls are given as the source filed them.

Tests used:
[1] = system: Staphylococcus aureus; assay: Antimicrobial activity against glycopeptide-intermediate Staphylococcus aureus ATCC 700788 by microdilution method; assay type: functional
Outline: (§1)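 Broth microdilution MIC and MBC per CLSI in cation-adjusted Mueller-Hinton broth. For daptomycin, the broth was adjusted to 50 µg/ml calcium. S. aureus ATCC 29213 was the control strain.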

[2] = Plasma protein binding in New Zealand White rabbit plasma at 1 g, iv administered every 12 hrs; assay type: ADME, organism-based, Oryctolagus cuniculus; details: read-out: PPB (converted)
[3] = system: Staphylococcus aureus; assay: Antimicrobial activity against methicillin-resistant Staphylococcus aureus after 72 hrs by Etest; assay type: functional
[4] = Terminal half-life in human serum at 1 g, iv administered every 12 hrs; assay type: ADME, organism-based
[5] = system: Staphylococcus aureus; assay: Bacteriostatic activity against methicillin-resistant Staphylococcus aureus 277 at 0.5 to 4 times MIC by time-kill experiment; assay type: functional, organism-based
Outline: (§2)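 Time-kill curves per CLSI, run in duplicate. Inoculum was 10^5 CFU/ml, with drug at 0.5–4× MIC. Viable counts were taken at 0, 4 and 24 h. Bactericidal was defined as a ≥3-log CFU reduction at 24 h versus the initial inoculum.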

[6] = Terminal half-life in New Zealand White rabbit at 1 g, iv administered every 12 hrs; assay type: ADME, organism-based, Oryctolagus cuniculus; details: in vivo
Outline: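 The vancomycin line simulated 1 g i.v. q 12 h (30 mg/kg/day in 2 doses). The daptomycin line simulated 6 mg/kg q 24 h. Parameters came from an open 2-compartment model. Daptomycin was measured by disk-plate bioassay with Micrococcus luteus ATCC 9341 (sensitivity 0.5 µg/ml). Vancomycin was measured by latex-boosted immunoturbidimetry (LOD 0.8 µg/ml).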

[7] = Cmin in New Zealand White rabbit infected with glycopeptide-intermediate Staphylococcus aureus after 24 hrs; assay type: ADME, organism-based, Oryctolagus cuniculus; details: in vivo, read-out: Cmin
Outline: (§3)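 Trough serum concentrations were taken in rabbits with catheter-induced aortic valve endocarditis. Infection was 1 ml i.v. via the marginal ear vein: 7 × 10^5 CFU/ml for MRSA or 8 × 10^5 CFU/ml for GISA. Human-simulating pump infusion started 18 h after infection and ran 48 h. Daptomycin was assayed by M. luteus bioassay, vancomycin by immunoturbidimetry.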

[8] = Cmin in New Zealand White rabbit infected with methicillin-resistant Staphylococcus aureus after 24 hrs; assay type: ADME, organism-based, Oryctolagus cuniculus; details: in vivo, read-out: Cmin; outline: as §3
[9] = system: Staphylococcus aureus; assay: Bacteriostatic activity against glycopeptide-intermediate Staphylococcus aureus ATCC 700788 at 0.5 to 4 times MIC by time-kill experiment; assay type: functional, organism-based; outline: as §2
[10] = system: Staphylococcus aureus; assay: Bactericidal activity against glycopeptide-intermediate Staphylococcus aureus ATCC 700788 at 0.5 to 4 times MIC by time-kill experiment; assay type: functional, organism-based; outline: as §2
[11] = AUC in human serum at 6 mg/kg, iv administered every 24 hrs; assay type: ADME, organism-based; set-up: dose 6 mg/kg, route intravenous
[12] = system: Staphylococcus aureus; assay: Antimicrobial activity against methicillin-resistant Staphylococcus aureus by Etest; assay type: functional
[13] = system: Staphylococcus aureus; assay: Antimicrobial activity against methicillin-resistant Staphylococcus aureus 277 by microdilution method; assay type: functional; outline: as §1
[14] = Plasma protein binding in New Zealand White rabbit plasma at 6 mg/kg, iv administered every 24 hrs; assay type: ADME, organism-based, Oryctolagus cuniculus; set-up: dose 6 mg/kg, route intravenous; details: read-out: PPB (converted)
[15] = Terminal half-life in human serum at 6 mg/kg, iv administered every 24 hrs; assay type: ADME, organism-based; set-up: dose 6 mg/kg, route intravenous
[16] = system: Staphylococcus aureus; assay: Bactericidal activity against methicillin-resistant Staphylococcus aureus 277 at 0.5 to 4 times MIC by time-kill experiment; assay type: functional, organism-based; outline: as §2
[17] = Plasma protein binding in human serum at 6 mg/kg, iv administered every 24 hrs; assay type: ADME, organism-based; set-up: dose 6 mg/kg, route intravenous; details: read-out: PPB (converted)
[18] = Cmax in human serum at 6 mg/kg, iv administered every 24 hrs; assay type: ADME, organism-based; set-up: dose 6 mg/kg, route intravenous

Molecule	MBC [1] [µg/mL]	MIC [1] [µg/mL]	fraction unbound at 12 h [2]	MIC [3] [µg/mL]	half-life [4] [h]	Activity [5]	half-life [6] [h]	concentration at 24 h [7] [ng/mL]	concentration at 24 h [8] [ng/mL]	Activity [9]	Activity [10]	AUC at 24 h [11] [µg·h/mL]	MIC [12] [µg/mL]	MIC [13] [µg/mL]	fraction unbound at 24 h [14]	half-life [15] [h]	Activity [16]	fraction unbound at 24 h [17]	Cmax [18] [ng/mL]
GENTAMICIN	128	0.25	–	–	–	–	–	–	–	–	–	–	–	–	–	–	–	–	–
CN[C@H](CC(C)C)C(=O)N[C@H]1C(=O)N[C@@H](CC(N)=O)C(=O)N[C@H]2C(=O)N[C@H]3C(=O)N[C@H](C(=O)N[C@H](C(=O)O)c4cc(O)cc(O)c4-c4cc3ccc4O)[C@H](O)c3ccc(c(Cl)c3)Oc3cc2cc(c3O[C@@H]2O[C@H](CO)[C@@H](O)[C@H](O)[C@H]2O[C@H]2C[C@](C)(N)[C@H](O)[C@H](C)O2)Oc2ccc(cc2Cl)[C@H]1O [VANCOMYCIN]	–	–	0.35	8 (≈ 5.52 µM)	4.8	Active	1.3	20000	20000	Active	–	–	–	–	–	–	–	–	–
CCCCCCCCCC(=O)N[C@@H](Cc1c[nH]c2ccccc12)C(=O)N[C@H](CC(N)=O)C(=O)N[C@@H](CC(=O)O)C(=O)N[C@@H]1C(=O)NCC(=O)N[C@@H](CCCN)C(=O)N[C@@H](CC(=O)O)C(=O)N[C@H](C)C(=O)N[C@@H](CC(=O)O)C(=O)NCC(=O)N[C@H](CO)C(=O)N[C@@H]([C@H](C)CC(=O)O)C(=O)N[C@@H](CC(=O)c2ccccc2N)C(=O)O[C@@H]1C	1 (≈ 0.617 µM)	0.5 (≈ 0.309 µM)	–	0.5 (≈ 0.309 µM)	–	–	–	–	–	–	Active	974	0.12 (≈ 0.074 µM)	0.12 (≈ 0.074 µM)	0.1	9.5	Active	0.08	86000
